APJ antagonist – antagonists of human apelin receptor APJ, primary screen, CHO-K1 cells, beta-arrestin complementation, luminescence | inhibition, % at 20 µM | P35414 | actives 0.32% (n = 330,000);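 active = inhibition above about 40% at 20 µM, limit read from the data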;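 also: cells challenged with 10 nM apelin-13 agonist together with compound; plate controls were apelin-13 plus DMSO wells for no effect and DMSO wells lacking apelin-13 for full effect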
EBI2 block – EBI2 receptor antagonists, beta-arrestin recruitment, primary screen, cell-based, luminescence, 7a,25-OHC stimulation, uHTS; 7a,25-OHC stimulated; inhibition, % at 5 µM; actives 0.81% (n = 360,000); in the data active = inhibition above about 38%;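 also: enzyme fragment complementation signal reports receptor beta-arrestin coupling in cells; 0% = agonist plus DMSO wells and 100% = wells without agonist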
CCR6 antagonist – CCR6 receptor antagonists, primary screen, cell-based, CHO-K1, luminescence, beta-arrestin, uHTS | CHO-K1 CCR6 PathHunter beta-arrestin, CCL20-stimulated | inhibition, % at 20 µM | actives 0.49% (n = 340,000);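 active = compounds whose inhibition of the agonist-driven luminescence signal at 20 µM reaches about 50%, limit read from the data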;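 also: cells stimulated with CCL20 at 14 nM final; plate controls were DMSO with CCL20 for no effect and DMSO without agonist for full effect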
Target sequence (P51684 whole entry, looked up): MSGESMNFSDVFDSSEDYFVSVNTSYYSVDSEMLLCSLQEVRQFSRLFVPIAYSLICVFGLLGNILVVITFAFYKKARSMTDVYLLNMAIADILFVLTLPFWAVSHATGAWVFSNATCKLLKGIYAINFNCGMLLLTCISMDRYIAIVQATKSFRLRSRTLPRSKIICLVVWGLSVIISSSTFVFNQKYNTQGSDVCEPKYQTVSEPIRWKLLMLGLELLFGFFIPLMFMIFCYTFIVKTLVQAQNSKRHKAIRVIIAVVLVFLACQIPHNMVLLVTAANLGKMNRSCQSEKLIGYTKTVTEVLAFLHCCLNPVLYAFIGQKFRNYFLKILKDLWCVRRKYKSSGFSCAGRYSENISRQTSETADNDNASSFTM
APJ agonist – agonists of human apelin receptor APJ, primary screen, CHO-K1 cells, PathHunter beta-arrestin, luminescence; P35414; 0% DMSO wells, 100% apelin; activation, % at 20 µM; actives 0.11% (n = 330,000); AID 2520, 2010;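 active = activation more than six SD over the plate average, tested at 20 µM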;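 also: 0% = DMSO alone and 100% = apelin-13 at 10 nM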
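Test system: CHO-K1 APJ beta-arrestin complementation cell line. Amount: cell density 1000 per well. Controls: DMSO negative, 10 nM Apelin-13 positive. Signal: luminescent beta-gal fragment complementation, chemiluminescent substrate. Read-out basis: agonist-driven arrestin binding to APJ. Timing: compound stimulation 90 min at 25 °C, detection 60 min.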
CXCR6 block – CXCR6 receptor inhibitors, primary screen, cell-based, beta-arrestin, luminescence, CHO-K1 PathHunter, 1536-well | actives 0.36% (n = 360,000) | C-X-C chemokine receptor type 6 (Homo sapiens), O00574 | inhibition, % at 20 µM; in the data active = inhibition above about 34%, passing the limit was not always enough;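 also: antagonist mode with CXCL16 agonist at 10 nM final; 0% = 10 nM CXCL16 with DMSO and 100% = unstimulated wells without agonist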
EBI2 antag conf – EBI2 antagonist hit retest, beta-arrestin, confirmation, cell-based, single concentration, luminescence, 7a,25-OHC stimulation; shares compounds with EBI2 block; actives 29% (n = 2,400); 7a,25-OHC antagonism; inhibition, % at 5 µM; AID 651997, 2013;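 active = inhibition of at least 50%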
EBI2 agonist – EBI2 agonist activity of antagonist hits, confirmation, counter-screen for EBI2 antagonist project, cell-based, single concentration, agonist mode, luminescence | shares compounds with EBI2 block | EBI2-expressing cells, 60 min; 0% vehicle, 100% 7α,25-dihydroxycholesterol control | activation, % at 5 µM | 2,400 tested, under 10 active | AID 652000, 2013;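 active = activation of at least 50%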
bGal counter – E. coli beta-galactosidase enzyme inhibition, confirmation, counter-screen for EBI2 antagonist project, biochemical, luminescence, single concentration | shares compounds with EBI2 block | purified beta-galactosidase, luminescent Galacton Star, 15 min | inhibition, % at 5 µM | actives 1% (n = 2,400);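 active = replicate-average signal at least 3 plate SD below neutral wells, shown as high inhibition, flagging enzyme-inhibiting false positives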;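 also: 0% = DMSO wells with enzyme and 100% = wells lacking enzyme; higher means stronger loss of beta-gal luminescence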
Numbers without * were called inactive; nt = no result given; ! = not confirmed by another sample. The list is not random: actives were taken first. Their share in the collection is about 1.5%.

SMILES	APJ antagonist	EBI2 block	CCR6 antagonist	APJ agonist	CXCR6 block	EBI2 antag conf	EBI2 agonist	bGal counter
CCOC(=O)c1nn(-c2ccc(F)cc2)c(=O)cc1OCC(=O)N1CCN(c2ccccc2)CC1	8	4	6	5	-2	nt	nt	nt
CCCOc1ccc(C(=O)N2CCN(c3ccc(N)cc3Cl)CC2)cc1	-7	70*	-8	-3	-3	52*	-2	-3
COc1ccc(-c2cc(C3CCN(Cc4cccc(C(F)(F)F)c4)CC3)[nH]n2)cc1	-5	55*	-22	1	3	31	0	9
CCOC(=O)c1c(NC(=O)COc2cccc3c2CCN(C)C3=O)sc2c1CCC2	-13	51*	-1	-2	-6	10	-2	-11
O=C(c1ccc(Cl)c([N+](=O)[O-])c1)N(Cc1ccco1)C1CCS(=O)(=O)C1 (configuration not stated)	-5	5	-1	4	3	nt	nt	nt
NC(=S)n1[nH]c(-c2ccc([N+](=O)[O-])cc2)c(N=Nc2ccc(Cl)cc2)c1=O	nt	26	45	nt	24	nt	nt	nt
CN(N=Nc1nc[nH]c1C(=O)NN)C1CCCCC1	nt	-13	-7	nt	-3	nt	nt	nt
COc1ccc(C2=NN(C(=O)CSc3nc(=O)n4cc(C)ccc4n3)C(c3ccc(C)cc3)C2)cc1 (configuration not stated)	23	63*	11	8	9	30	0	9
CC(OC(=O)C1=COCCO1)C(=O)NC1(C#N)CCCCC1 (configuration not stated)	7	-3	0	-1	6	nt	nt	nt
CC(C)Nc1ncnc2c1ncn2[C@H]1CN(Cc2ccc(-c3ccccc3)cc2)C[C@@H](CO)O1	nt	44*	nt	nt	-4	27	0	-13
COc1ccc(CNC(=O)C2CCN(S(=O)(=O)c3ccc4c(c3)N(C(C)=O)CCO4)CC2)cc1	28	73*	9	-1	-8	46	1	3
C=CCc1cccc(CNc2nc3ccccc3n2C)c1O	-13	0	0	0	3	nt	nt	nt
Cc1ccc(S(=O)(=O)N2CCN(C(=O)NCc3ccc(F)cc3)CC2)c(C)c1	1	68*	8	-1	-1	27	1	1
CC(=O)c1cccc(Nc2nc(-c3sc(C)nc3C)cs2)c1	2	52*	-2	-1	2	38	-1	-11
COC1C=CC(CNC(=O)c2cc3c(=O)n4cccc(C)c4nc3n2C)(OC)O1 (configuration not stated)	-10	49*	13	-2	25	-8	2	6
CCN1CCCC1CNC(=O)c1cc(COc2ccc(C)c(C)c2)on1 (configuration not stated)	11	-2	24	-5	5	nt	nt	nt
CC(C)C[C@@H](CN1CCCC1CN1C(=S)NC[C@@H]1Cc1ccccc1)N1C[C@H](Cc2ccc(O)cc2)N(CC2CCCCC2)C1=S (some centres not stated)	nt	16	nt	nt	0	nt	nt	nt
COc1ccc(-c2ccc(-c3nc4ccc(C)cn4c3NC3CCCCC3)cc2OC)cc1	-11	72*	26	9	16	65*!	0	-11
Cc1cc(OCC(=O)N2CCN(c3ccccn3)CC2)cc(C)c1Br	-5	62*	-3	3	5	65*	1	-2
COc1ccc(Nc2nc(-c3sc(C)nc3C)cs2)cc1	-20	53*	-4	-5	-4	53*	-1	5
Cn1cnc(S(=O)(=O)NC2CCN(Cc3c(F)cccc3Cl)CC2)c1	1	14	1	9	-12	nt	nt	nt
Cc1noc(C)c1-c1ccc(C(=O)NC2CCCCC2)c2occc12	nt	-12	nt	nt	-6	nt	nt	nt

Assay outcomes deposited in PubChem by Sanford-Burnham Center for Chemical Genomics.
